Data as given in ChEMBL document CHEMBL4028914, “Structure-Based Design of 6-Chloro-4-aminoquinazoline-2-carboxamide Derivatives as Potent and Selective p21-Activated Kinase 4 (PAK4) Inhibitors” (J Med Chem, 2018).
pIC50, pKd, pKi: −log10 of the molar value. The source made the active and inactive calls. The rule behind the calls is not given here.

Key:
[1] = biological target: T1, Serine/threonine-protein kinase PAK 4 (Homo sapiens, UniProt O96013); test: Inhibition of human PAK4 kinase domain using coumarin and fluorescein-labeled ser/thr20 peptide as substrate preincubated for 15 mins followed by ATP addition measured after 60 mins by Z'-Lyte assay
Target sequence in this assay (O96013 whole entry, the tested form may be a part): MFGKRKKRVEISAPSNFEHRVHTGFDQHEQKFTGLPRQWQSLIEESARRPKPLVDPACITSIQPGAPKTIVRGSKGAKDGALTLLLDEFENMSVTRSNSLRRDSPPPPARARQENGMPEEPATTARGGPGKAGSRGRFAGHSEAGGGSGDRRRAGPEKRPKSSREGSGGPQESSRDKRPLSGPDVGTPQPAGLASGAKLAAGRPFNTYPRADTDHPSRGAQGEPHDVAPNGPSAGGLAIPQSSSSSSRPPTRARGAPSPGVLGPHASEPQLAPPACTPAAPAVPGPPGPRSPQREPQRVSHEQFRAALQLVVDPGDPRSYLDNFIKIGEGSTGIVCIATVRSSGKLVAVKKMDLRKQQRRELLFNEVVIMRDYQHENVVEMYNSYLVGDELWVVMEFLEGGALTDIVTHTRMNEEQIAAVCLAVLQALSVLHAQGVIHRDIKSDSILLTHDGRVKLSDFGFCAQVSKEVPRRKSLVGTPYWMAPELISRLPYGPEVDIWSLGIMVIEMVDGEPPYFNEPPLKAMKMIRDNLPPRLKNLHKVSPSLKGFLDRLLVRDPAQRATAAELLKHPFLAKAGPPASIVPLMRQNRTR

[2] = organism: Homo sapiens; test: Selectivity index, ratio of Ki for human PAK1 to Ki for human PAK4
Procedure, shortened: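 Ratio of PAK1 Ki to PAK4 Ki, both taken from the FRET-based Z′-Lyte assay.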

[3] = biological target: T2, Serine/threonine-protein kinase PAK 1 (Homo sapiens, UniProt Q13153); test: Inhibition of human PAK1 kinase domain using coumarin and fluorescein-labeled ser/thr19 peptide as substrate preincubated for 15 mins followed by ATP addition measured after 60 mins by Z'-Lyte assay
Procedure, shortened: (§1)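 FRET-based Z′-Lyte kinase assay run per the kit instructions. Ki values are the average of at least two duplicate experiments; SEM < ±20%.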

[4] = biological target: T1, Serine/threonine-protein kinase PAK 4; test: Inhibition of GST-tagged human PAK4 (295 to 591 residues) expressed in Baculovirus expression system by Z'-Lyte assay; procedure, shortened: as §1
Target sequence in this assay (O96013 whole entry, the tested form may be a part): as above

[5] = biological target: Serine/threonine-protein kinase PAK 5 (Homo sapiens, UniProt Q9P286); test: Inhibition of full length recombinant human His-tagged PAK5 […] expressed in Baculovirus expression system by Z'-Lyte assay
[6] = biological target: T1, Serine/threonine-protein kinase PAK 4; test: Binding affinity to biotin-labeled human truncated PAK4 kinase domain by surface plasmon resonance assay
Procedure, shortened: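 Binding to the truncated PAK4 was measured by SPR with multiconcentration kinetic analysis. Kd was taken from a 1:1 binding model fit.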
Target sequence in this assay (O96013 whole entry, the tested form may be a part): as above

[7] = system: HEK293; test: Antiinvasive activity against human HEK293 cells at 0.5 to 10 uM after 24 hrs by transwell assay; assay type: functional, cell-based
[8] = system: A549; test: Antiproliferative activity against human A549 cells up to 72 hrs by MTT assay; assay type: functional, cell-based
[9] = biological target: T1, Serine/threonine-protein kinase PAK 4; test: Inhibition of human PAK4 in human A549 cells assessed as decrease in phosphorylation of GEF-H1 at Ser810 residue up to 10 uM by Western blotting method; assay type: cell-based
Target sequence in this assay (O96013 whole entry, looked up, the tested form may be a part): as the sequence (O96013 whole entry, the tested form may be a part) above

[10] = system: NCI-H460; test: Antimigratory activity against human NCI-H460 cells at 0.5 to 10 uM after 24 hrs by transwell assay; assay type: functional, cell-based
[11] = system: A549; test: Antimigratory activity against human A549 cells at 0.5 to 10 uM after 24 hrs by transwell assay; assay type: functional, cell-based
[12] = biological target: T1, Serine/threonine-protein kinase PAK 4; test: Inhibition of GST-tagged human PAK4 (295 to 591 residues) expressed in Baculovirus expression system at 0.1 uM by Z'-Lyte assay relative to control
Target sequence in this assay (O96013 whole entry, looked up, the tested form may be a part): as the sequence (O96013 whole entry, the tested form may be a part) above

[13] = system: HEK293; test: Antimigratory activity against human HEK293 cells at 0.5 to 10 uM after 24 hrs by transwell assay; assay type: functional, cell-based
[14] = biological target: T1, Serine/threonine-protein kinase PAK 4; test: Inhibition of human PAK4 in human A549 cells assessed as decrease in phosphorylation levels of LIMK1 by Western blotting method; assay type: cell-based
Target sequence in this assay (O96013 whole entry, looked up, the tested form may be a part): as the sequence (O96013 whole entry, the tested form may be a part) above

[15] = system: A549; test: Antimigratory activity against human A549 cells at 0.5 to 10 uM after 48 hrs by wound healing assay; assay type: functional, cell-based
[16] = biological target: T1, Serine/threonine-protein kinase PAK 4; test: Inhibition of human PAK4 in human A549 cells assessed as decrease in phosphorylation levels of cofilin by Western blotting method; assay type: cell-based
Target sequence in this assay (O96013 whole entry, looked up, the tested form may be a part): as the sequence (O96013 whole entry, the tested form may be a part) above

[17] = system: NCI-H460; test: Antiinvasive activity against human NCI-H460 cells at 0.5 to 10 uM after 24 hrs by transwell assay; assay type: functional, cell-based
[18] = system: A549; test: Antiinvasive activity against human A549 cells at 0.5 to 10 uM after 24 hrs by transwell assay; assay type: functional, cell-based
[19] = biological target: T1, Serine/threonine-protein kinase PAK 4; test: Inhibition of human PAK4 in human A549 cells assessed as decrease in phosphorylation levels of PAK4 at Ser474 residue by Western blot method; assay type: cell-based
Target sequence in this assay (O96013 whole entry, looked up, the tested form may be a part): as the sequence (O96013 whole entry, the tested form may be a part) above

[20] = biological target: T1, Serine/threonine-protein kinase PAK 4; test: Inhibition of human PAK4 in human A549 cells assessed as decrease in MMP2 expression up to 10 uM by Western blotting method; assay type: cell-based
Target sequence in this assay (O96013 whole entry, looked up, the tested form may be a part): as the sequence (O96013 whole entry, the tested form may be a part) above

[21] = biological target: T1, Serine/threonine-protein kinase PAK 4; test: Binding affinity to human truncated PAK4 kinase domain assessed as change in melting temperature at 20 uM by SYPRO orange dye based differential scanning fluorimetry
Procedure, shortened: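 Melting-temperature shift of the compound–truncated PAK4 complex was measured by differential scanning fluorimetry, relative to the truncated PAK4 protein alone.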

[22] = biological target: T1, Serine/threonine-protein kinase PAK 4; test: Inhibition of PAK4 (unknown origin) using histone H3 as substrate
Target sequence in this assay (O96013 whole entry, the tested form may be a part): as above

[23] = biological target: T2, Serine/threonine-protein kinase PAK 1; test: Inhibition of PAK1 (unknown origin)

T2 sequence (Q13153 whole entry, the tested form may be a part): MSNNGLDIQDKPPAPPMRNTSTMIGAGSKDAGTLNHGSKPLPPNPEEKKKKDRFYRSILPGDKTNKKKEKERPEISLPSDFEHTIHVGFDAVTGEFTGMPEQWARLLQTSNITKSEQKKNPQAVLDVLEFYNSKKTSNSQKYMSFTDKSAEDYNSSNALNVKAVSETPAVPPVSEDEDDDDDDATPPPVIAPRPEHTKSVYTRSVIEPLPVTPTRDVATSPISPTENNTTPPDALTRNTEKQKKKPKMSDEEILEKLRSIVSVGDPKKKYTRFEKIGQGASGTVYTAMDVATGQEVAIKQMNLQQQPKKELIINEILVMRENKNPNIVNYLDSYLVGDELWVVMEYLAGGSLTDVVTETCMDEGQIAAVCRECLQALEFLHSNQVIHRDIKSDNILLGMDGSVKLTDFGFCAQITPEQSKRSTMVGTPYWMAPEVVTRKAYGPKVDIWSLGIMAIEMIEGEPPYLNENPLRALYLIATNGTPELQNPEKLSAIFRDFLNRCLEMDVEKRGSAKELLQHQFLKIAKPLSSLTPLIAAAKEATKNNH
Sequence of Serine/threonine-protein kinase PAK 5 (Q9P286 whole entry, the tested form may be a part): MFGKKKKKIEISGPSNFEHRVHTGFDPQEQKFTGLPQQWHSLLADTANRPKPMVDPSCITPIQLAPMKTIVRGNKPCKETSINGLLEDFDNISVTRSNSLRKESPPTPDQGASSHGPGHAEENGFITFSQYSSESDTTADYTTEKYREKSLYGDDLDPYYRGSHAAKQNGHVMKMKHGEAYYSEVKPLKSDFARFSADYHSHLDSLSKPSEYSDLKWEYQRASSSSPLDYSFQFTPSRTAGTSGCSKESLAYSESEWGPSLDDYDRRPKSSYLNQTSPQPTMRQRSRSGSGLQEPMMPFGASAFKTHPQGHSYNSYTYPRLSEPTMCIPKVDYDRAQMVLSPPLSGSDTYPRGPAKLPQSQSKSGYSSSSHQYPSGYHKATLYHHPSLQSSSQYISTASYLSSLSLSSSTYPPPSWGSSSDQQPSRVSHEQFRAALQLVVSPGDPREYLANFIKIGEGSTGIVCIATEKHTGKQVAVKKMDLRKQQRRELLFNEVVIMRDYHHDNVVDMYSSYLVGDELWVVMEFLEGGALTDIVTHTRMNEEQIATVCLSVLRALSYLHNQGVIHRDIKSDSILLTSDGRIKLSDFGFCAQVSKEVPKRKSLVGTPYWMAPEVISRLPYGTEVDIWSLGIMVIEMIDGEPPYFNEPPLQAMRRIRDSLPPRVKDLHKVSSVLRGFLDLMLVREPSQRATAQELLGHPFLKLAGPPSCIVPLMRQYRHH

| SMILES | pKi [1] | Ratio Ki [2] | pKi [3] | also measured |
| --- | --- | --- | --- | --- |
| CNC1CCN(C(=O)c2nc(Nc3cc(C)[nH]n3)c3cc(Cl)ccc3n2)CC1 | 6.17 |  |  |  |
| NC1CCN(c2nc(Nc3cn(C4CC4)cn3)c3cc(Cl)ccc3n2)CC1 | 6.19 |  |  |  |
| Cc1cc(Nc2nc(C(=O)N3CCNC(=O)C3)nc3ccc(Cl)cc23)n[nH]1 | 5.62 |  |  |  |
| NC1CCN(c2nc(Nc3cn(-c4ccccc4)cn3)c3cc(Cl)ccc3n2)CC1 | 5.84 |  |  |  |
| Cc1cc(Nc2nc(C(=O)N3CCNC[C@@H]3C)nc3ccc(Cl)cc23)n[nH]1 | 6.66 | > 21 | < 5.34 |  |
| Cc1cc(Nc2nc(C(=O)N3CCC(C)(O)CC3)nc3ccc(Cl)cc23)n[nH]1 | 5.41 |  |  |  |
| Cc1cc(Nc2nc(C(=O)N3CCN[C@@H](C)C3)nc3ccc(Cl)cc23)n[nH]1 | 6.51 | > 15 | < 5.34 |  |
| Cc1cc(Nc2nc(C(=O)N3CC(C)NC(C)C3)nc3ccc(Cl)cc23)n[nH]1 (mixture of isomers) | 6.92 |  |  |  |
| C[C@@H]1CN(C(=O)c2nc(Nc3cc(C4CC4)[nH]n3)c3cc(Cl)ccc3n2)CCN1 [listing 1 of 2 here] |  |  | 5.51 | pIC50 [4]: 7.95; pIC50 [5]: 7.82 |
| NC1CCN(c2nc(Nc3cc(C4CC4)[nH]n3)c3cc(Cl)ccc3n2)CC1 | 7.80 | 19 | 6.54 | pKd [6]: 8.22 |
| Cc1cc(Nc2nc(C(=O)N3CCOCC3)nc3ccc(Cl)cc23)n[nH]1 | 5.66 |  |  | pKd [6]: 5.71 |
| Cc1cc(Nc2nc(C(=O)N(C)C3CCCNC3)nc3ccc(Cl)cc23)n[nH]1 (racemic) | 5.79 |  |  |  |
| C[C@@H]1CN(C(=O)c2nc(Nc3cc(C4CC4)[nH]n3)c3cc(Br)ccc3n2)CCN1 | 7.96 | 190 | 5.68 |  |
| COc1ccc2nc(C(=O)N3CCN[C@H](C)C3)nc(Nc3cc(C4CC4)[nH]n3)c2c1 | 7.44 | > 126 | < 5.34 |  |
| Cc1cc(Nc2nc(C(=O)N(C)C3CCNCC3)nc3ccc(Cl)cc23)n[nH]1 | 6.24 |  |  |  |
| C[C@@H]1CN(C(=O)c2nc(Nc3cc(C4CC4)[nH]n3)c3ccc(Cl)cc3n2)CCN1 | 8.15 | 57 | 6.40 |  |
| Cc1cc(Nc2nc(C(=O)NC3CNC3)nc3ccc(Cl)cc23)n[nH]1 | 6.11 |  |  |  |
| Cc1cc(Nc2nc(C(=O)NC3CCNCC3)nc3ccc(Cl)cc23)n[nH]1 | 6.49 |  |  |  |
| C[C@@H]1CN(C(=O)c2nc(Nc3cc(C4CC4)[nH]n3)c3cc(Cl)ccc3n2)CCN1 [listing 2 of 2 here] |  | 346 |  | Activity [7]: inactive; Activity [8]: Active; inhibition [9]: Active; Activity [10]: inactive; Activity [11]: Active; inhibition [12]: > 80%; Activity [13]: inactive; inhibition [14]: Dose-dependent effect; Activity [15]: Active; inhibition [16]: Dose-dependent effect; Activity [17]: inactive; Activity [18]: Active; inhibition [19]: Dose-dependent effect; inhibition [20]: Active |
| Cn1cnc(Nc2nc(N3CCC(N)CC3)nc3ccc(Cl)cc23)c1 | 6.15 | > 14 | < 5.00 | ΔTm [21]: 0.5 °C; pKd [6]: 6.81 |

| SMILES | pKi [1] | Ratio Ki [2] | pKi [3] | also measured |
| --- | --- | --- | --- | --- |
| CC(C)c1cc(Nc2nc(N3CCC(N)CC3)nc3ccc(Cl)cc23)n[nH]1 | 7.11 |  |  |  |
| CC[C@@H]1CN(C(=O)c2nc(Nc3cc(C4CC4)[nH]n3)c3cc(Cl)ccc3n2)CCN1 | 8.22 | 61 | 6.43 |  |
| C[C@@H]1CN(C(=O)c2nc(Nc3cc(C4CC4)[nH]n3)c3cc(F)ccc3n2)CCN1 | 7.80 | 31 | 6.30 |  |
| Cc1cc(Nc2nc(C(=O)N3CCNCC3)nc3ccc(Cl)cc23)n[nH]1 | 7.35 | > 222 | < 5.00 | pKd [6]: 7.18 |
| COc1cccc(Nc2nc(NCC3CCCO3)c3ccccc3n2)c1 (configuration not stated) |  |  |  | pIC50 [22]: 4.83; pIC50 [23]: 4.32 |
| Cc1cc(Nc2nc(C(=O)N3CCN[C@H](C)C3)nc3ccc(Cl)cc23)n[nH]1 | 7.29 | > 196 | < 5.00 |  |
| Cc1cc(Nc2nc(C(=O)N3CCC(N)CC3)nc3ccc(Cl)cc23)n[nH]1 | 6.45 |  |  |  |
| C[C@H]1CNCCN1C(=O)c1nc(Nc2cc(C3CC3)[nH]n2)c2cc(Cl)ccc2n1 | 7.59 | 15 | 6.42 |  |
| CC1CN(C(=O)c2nc(Nc3cc(C4CC4)[nH]n3)c3cc(Cl)ccc3n2)CC(C)N1 (mixture of isomers) | 6.94 | > 40 | < 5.34 |  |
| Cc1cc(Nc2nc(C(=O)N3CCNC[C@H]3C)nc3ccc(Cl)cc23)n[nH]1 | 6.82 | > 30 | < 5.34 |  |
| C[C@H]1CN(C(=O)c2nc(Nc3cc(C4CC4)[nH]n3)c3cc(Cl)ccc3n2)CCN1 | 7.55 | 25 | 6.16 |  |
| Cc1cc(Nc2nc(N3CCC(N)CC3)nc3ccc(Cl)cc23)n[nH]1 | 7.00 | 18 | 5.72 | pKd [6]: 7.37 |
| C[C@@H]1CNCCN1C(=O)c1nc(Nc2cc(C3CC3)[nH]n2)c2cc(Cl)ccc2n1 | 7.77 | 122 | 5.68 |  |
| C[C@@H]1CN(C(=O)c2nc(Nc3cc(C4CC4)[nH]n3)c3ccccc3n2)CCN1 | 7.77 | 63 | 5.97 |  |
| Cc1cc(Nc2nc(C(=O)N3CCC(O)CC3)nc3ccc(Cl)cc23)n[nH]1 | 5.42 |  |  |  |
| NC1CCN(c2nc(Nc3cc(-c4ccccc4)[nH]n3)c3cc(Cl)ccc3n2)CC1 | 6.59 |  |  |  |
| O=C(c1nc(Nc2cc(C3CC3)[nH]n2)c2cc(Cl)ccc2n1)N1CCNCC1 | 7.80 | 172 | 5.56 | pKd [6]: 7.80 |
| Cc1cc(Nc2nc(C(=O)N3CCC(C)(N)CC3)nc3ccc(Cl)cc23)n[nH]1 | 6.17 |  |  |  |
| Cc1cc(Nc2nc(C(=O)N3CCN(C)CC3)nc3ccc(Cl)cc23)n[nH]1 | 6.11 |  |  |  |
| CC(C)n1cnc(Nc2nc(N3CCC(N)CC3)nc3ccc(Cl)cc23)c1 | 6.05 |  |  |  |
